Common to all, as to format: functional, cell-based
The subject of one test is Bel-7402. Description: Cytotoxicity against human Bel7402 cells after 96 hrs by MTT assay. As to conditions: Bel-7402, 96 h. The method in brief:
(§1)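 Cells kept in RPMI 1640 with 10% FBS, 100 units/mL penicillin and 100 µg/mL streptomycin at 37 °C, humidified 5% CO2. Seeded at 1200 cells/well; compounds added after 24 h at five concentrations from DMSO stocks (0.1% DMSO final), three wells per concentration.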

Another test deals with WISH. Description: Cytotoxicity against human WISH cells after 96 hrs by MTT assay. In short, it runs like this: as §1
Another test concerns A2780. The experiment in a line: Cytotoxicity against human A2780 cells after 96 hrs by MTT assay. As to conditions: A2780, 96 h. In short, it runs like this:
as §1
In general terms: Tetrazolium dyes change colour on reduction, which living cells bring about.

For another test, the system named is HCT-8. Description: Cytotoxicity against human HCT8 cells after 96 hrs by MTT assay. As to conditions: HCT-8, 96 h. In short, it runs like this: as §1
A further test relates to A549. The experiment in a line: Cytotoxicity against human A549 cells after 96 hrs by MTT assay. Particulars: A549, 96 h. In short, it runs like this:
as §1

Another test concerns MCF7. The experiment in a line: Cytotoxicity against human MCF7 cells after 96 hrs by MTT assay. As to conditions: MCF7, 96 h. The method in brief:
as §1

Another test has as its system BGC-823. Description: Cytotoxicity against human BGC823 cells after 96 hrs by MTT assay. As to conditions: BGC-823, 96 h. The method in brief: as §1

As usually defined, the IC50 is the midpoint of a concentration-inhibition curve. A higher IC50 goes with weaker potency.

In the case of `COc1cc(O)c(-c2c(O)cc(OC)c3c2ccc2cc(O)ccc23)c2ccc3cc(O)ccc3c12` [CIRRHOPETALANTHIN], the 50% inhibitory concentration (IC50) in the test with Bel-7402 is 8.4 µM; in the test on WISH, > 22.7 µM; in the test on A2780, 13.2 µM; with HCT-8, 11.2 µM; with A549 it was 17.8 µM; in the test on MCF7, 12.5 µM. The compound further showed an IC50 with BGC-823 of 10.5 µM.

Take `COc1cc(O)cc2ccc3cc(O)ccc3c12` [FLAVANTHRININ]: the IC50 in the test on Bel-7402, in the test with WISH, with A2780, in the test on HCT-8, with A549 and in the test on MCF7 was > 20.8 µM each time. Further, the IC50 in the test on BGC-823 was > 20.8 µM.

For the compound `COc1ccc2c(ccc3c(-c4c(O)cc(OC)c5c4ccc4cc(O)ccc45)c(O)cc(OC)c32)c1`, the IC50 with Bel-7402, in the test on WISH, in the test on A2780, in the test with HCT-8, in the test with A549 and in the test with MCF7 was > 10.2 µM in each case. The half-maximal inhibitory concentration (IC50) in the test on BGC-823 was > 10.2 µM.

Turning to `COC1=CC(=O)C(O)(CC(C)=O)c2ccc3cc(OC)ccc3c21` (stereo not drawn), the IC50 with Bel-7402, in the test on WISH, in the test on A2780, in the test with HCT-8, in the test with A549 and in the test with MCF7 was > 15.3 µM each time. In the test on BGC-823, the IC50 was > 15.3 µM.

Take `COc1ccc2c(ccc3c(-c4c(O)ccc5c4ccc4c(-c6c(O)cc(OC)c7c6ccc6cc(O)ccc67)c(O)cc(OC)c45)c(O)cc(OC)c32)c1`: the IC50 in the test on Bel-7402 is 8.2 µM; with WISH, > 15 µM; in the test with A2780, 8.1 µM; in the test on HCT-8, 8 µM; in the test with A549, 11.6 µM; with MCF7, 8.3 µM. Also, inhibition in the test on BGC-823 was half-maximal at 8.4 µM (IC50).

Consider `COc1ccc2c(ccc3cc(O)cc(OC)c32)c1`, for which the IC50 with Bel-7402, with WISH, in the test with A2780, with HCT-8, with A549 and in the test on MCF7 was > 5 µM throughout. For the same compound, the IC50 with BGC-823 is > 5 µM.

As for `CC[C@@]1(O)C(=O)OCc2c1cc1n(c2=O)Cc2cc3c(CN(C)C)c(O)ccc3nc2-1` [TOPOTECAN], the IC50 with Bel-7402 was determined as 1.2 µM; in the test on WISH, 1.3 µM; in the test on A2780, 1.1 µM; in the test with HCT-8 it was 1.5 µM; with A549 it was 3.3 µM; in the test on MCF7, 1.9 µM. This compound gave an IC50 in the test on BGC-823 of 4.4 µM.

Consider `COc1ccc2c(ccc3c(-c4c(O)cc(OC)c5c4ccc4cc(OC)ccc45)c(O)cc(OC)c32)c1`, for which the IC50 was 11.1 µM with Bel-7402; 5 µM in the test with WISH; 11 µM in the test with A2780; 10.7 µM in the test on HCT-8; 11.6 µM with A549; 11.9 µM in the test with MCF7. Besides, it took 9.5 µM to reach half-maximal inhibition in the test with BGC-823 (IC50).

Take `COC1=CC(=O)C(O)(CC(C)=O)c2ccc3cc(O)ccc3c21` (stereo not drawn): the half-inhibitory concentration (IC50) in the test on Bel-7402, in the test with WISH, in the test on A2780, with HCT-8, in the test on A549 and with MCF7 was > 16 µM in each case. The IC50 in the test with BGC-823 is > 16 µM.

Values taken from ChEMBL document CHEMBL1157965, “Mono-, Bi-, and triphenanthrenes from the tubers of Cremastra appendiculata” (J Nat Prod, 2006).
